In ChEMBL document CHEMBL3739255, “Novel Series of Dihydropyridinone P2X7 Receptor Antagonists” (J Med Chem, 2015):
pIC50: −log10 of the molar value.

Assays:
[1] = target: Muscarinic acetylcholine receptor M2 (Homo sapiens) (UniProt P08172); experiment: Inhibition of human muscarinic M2 receptor at 10 uM
Procedure, shortened: (§1)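 Outsourced broad receptor-screening panel of 78 targets, each tested at a single 10 uM concentration; read-out is percent inhibition. Detailed conditions are given only in the Supporting Information.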

[2] = target: D(4) dopamine receptor (Homo sapiens) (UniProt P21917); experiment: Inhibition of human dopamine D4.4 receptor at 10 uM; procedure, shortened: as §1
Rattus norvegicus [3] = experiment: Dose normalized AUC in rat at 2 mg/kg, po administered as single dose; assay type: ADME, organism-based; conditions: in vivo
Procedure, shortened: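 Single-dose rat PK: iv at 0.5 mg/kg and po at 2 mg/kg. n ≥ 2 animals per time point. Oral AUC normalized to dose; clearance, Vdss and half-life taken from the iv arm.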

[4] = target: 5-hydroxytryptamine receptor 7 (Homo sapiens) (UniProt P34969); experiment: Inhibition of human 5-HT7 receptor at 10 uM by radioligand binding assay
Procedure, shortened: (§2)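 Commercial receptor scan across a 78-target panel, with percent inhibition measured at a test concentration of 10 uM.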

[5] = target: Adrenergic receptor alpha-1 (Rattus norvegicus) (UniProt P15823+P23944+P43140); experiment: Inhibition of rat alpha1-adrenoceptor at 10 uM; procedure, shortened: as §1
Rattus norvegicus [6] = species on record: Rattus norvegicus; experiment: Inhibition of rat L-type calcium channel verapamil binding site at 10 uM; procedure, shortened: as §1
P2X purinoceptor 2 = P2X purinoceptor 2 (Homo sapiens, UniProt Q9UBL9); experiment: Inhibition of P2X2R (unknown origin)
Procedure, shortened: (§3)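 Selectivity at other P2X receptor subtypes, read as IC50 in a FLIPR Ca2+ flux assay.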

Hepatocyte = experiment: Drug metabolism in human hepatocytes assessed as hydrolysis of amide bond; assay type: ADME, cell-based
P2X purinoceptor 4 = P2X purinoceptor 4 (Homo sapiens, UniProt Q99571); experiment: Inhibition of P2X4R (unknown origin); procedure, shortened: as §3
[7] = target: D(1B) dopamine receptor (Homo sapiens) (UniProt P21918); experiment: Inhibition of human dopamine D5 receptor at 10 uM; procedure, shortened: as §1
Rattus norvegicus [8] = species on record: Rattus norvegicus; experiment: Inhibition of rat GABA receptor at 10 uM by radioligand binding assay; procedure, shortened: as §1
[9] = target: Substance-K receptor (Homo sapiens) (UniProt P21452); experiment: Inhibition of human NK2 receptor at 10 uM by radioligand binding assay; procedure, shortened: as §2
[10] = target: Histamine H2 receptor (Homo sapiens) (UniProt P25021); experiment: Inhibition of human histamine H2 receptor at 10 uM; procedure, shortened: as §1
Liver microsome = experiment: Drug metabolism in human liver microsomes assessed as hydrolysis of amide bond; assay type: ADME
[11] = target: 5-hydroxytryptamine receptor 3A (Homo sapiens) (UniProt P46098); experiment: Inhibition of human 5-HT3 receptor at 10 uM; procedure, shortened: as §2
[12] = Volume of distribution at steady state in rat at 2 mg/kg, po and 0.5 mg/kg, iv administered as single dose; assay type: ADME, organism-based; conditions: in vivo, read-out: Vdss
Procedure, shortened: (§4)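 Rats given a single dose, iv 0.5 mg/kg or po 2 mg/kg, with n ≥ 2 per time point. Bioavailability is derived from the po and iv exposures. Vdss is reported in L/kg.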

[13] = Metabolic stability in human blood; assay type: ADME; conditions: read-out: Stability (converted)
[14] = target: Histamine H1 receptor (Homo sapiens) (UniProt P35367); experiment: Inhibition of human histamine H1 receptor at 10 uM; procedure, shortened: as §1
[15] = target: Sodium-dependent noradrenaline transporter (Homo sapiens) (UniProt P23975); experiment: Inhibition of human norepinephrine transporter at 10 uM; procedure, shortened: as §1
[16] = Binding affinity to Cytochrome P450 in human liver microsomes at 10 uM incubated for 30 mins; assay type: ADME; conditions: 0.5 h
Procedure, shortened: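 Covalent binding in rat and human liver microsomes, run both without and with NADPH.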

[17] = target: C-C chemokine receptor type 1 (Homo sapiens) (UniProt P32246); experiment: Inhibition of human CCR1 at 10 uM by radioligand binding assay; procedure, shortened: as §2
P2X purinoceptor 7 [18] = target: T1, P2X purinoceptor 7 (Homo sapiens, UniProt Q99572); experiment: Antagonist activity at human P2X7R expressed in BzATP-stimulated human 1321N1 cells incubated for 20 mins followed by BzATP stimulation measured every 1 sec for 60 secs followed by 3 sec intervals for 4 mins by FLIPR Ca2+ assay in presence of ionomycin; assay type: cell-based
T1 sequence (Q99572 whole entry): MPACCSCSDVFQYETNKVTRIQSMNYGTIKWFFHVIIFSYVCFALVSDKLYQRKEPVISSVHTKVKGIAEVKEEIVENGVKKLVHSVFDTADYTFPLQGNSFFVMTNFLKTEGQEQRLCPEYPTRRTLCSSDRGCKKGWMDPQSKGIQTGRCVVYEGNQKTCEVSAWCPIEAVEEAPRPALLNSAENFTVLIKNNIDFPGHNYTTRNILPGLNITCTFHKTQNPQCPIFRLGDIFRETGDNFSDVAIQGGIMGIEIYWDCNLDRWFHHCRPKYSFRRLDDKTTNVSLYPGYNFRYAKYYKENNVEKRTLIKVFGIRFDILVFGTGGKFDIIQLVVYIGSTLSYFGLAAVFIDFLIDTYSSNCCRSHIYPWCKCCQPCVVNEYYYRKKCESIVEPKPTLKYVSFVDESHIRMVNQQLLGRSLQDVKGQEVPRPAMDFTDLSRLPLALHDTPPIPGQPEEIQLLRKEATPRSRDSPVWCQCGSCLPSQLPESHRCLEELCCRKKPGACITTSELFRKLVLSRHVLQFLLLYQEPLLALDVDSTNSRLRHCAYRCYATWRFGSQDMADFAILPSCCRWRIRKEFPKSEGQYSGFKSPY
Procedure, shortened: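 1321N1 cells stably expressing human P2X7R, stimulated with BzATP; calcium flux read on FLIPR. IC50 is the mean of n ≥ 2 runs, each including a positive control.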

[19] = Oral bioavailability in rat at 2 mg/kg administered as single dose; assay type: ADME, organism-based; conditions: in vivo; procedure, shortened: as §4
[20] = target: B2 bradykinin receptor (Homo sapiens) (UniProt P30411); experiment: Inhibition of human bradykinin 2 receptor at 10 uM by radioligand binding assay; procedure, shortened: as §1
[21] = target: 5-hydroxytryptamine receptor 5A (Homo sapiens) (UniProt P47898); experiment: Inhibition of human 5-HT5A receptor at 10 uM by radioligand binding assay; procedure, shortened: as §2
Rattus norvegicus [22] = species on record: Rattus norvegicus; experiment: Inhibition of rat P2X purinoceptor at 10 uM by radioligand binding assay; procedure, shortened: as §1
[23] = target: D(2) dopamine receptor (Homo sapiens) (UniProt P14416); experiment: Inhibition of human dopamine D2S receptor at 10 uM; procedure, shortened: as §1
[24] = target: adenosine A3 receptor (Homo sapiens) (UniProt P0DMS8); experiment: Inhibition of human adenosine A3 receptor at 10 uM by radioligand binding assay
Plasma = experiment: Metabolic stability in rat plasma at 10 uM after 4 hrs by LC/MS/MS analysis; assay type: ADME, cell-free
[25] = target: Type-1 angiotensin II receptor (Homo sapiens) (UniProt P30556); experiment: Inhibition of human angiotensin 2 receptor 1 at 10 uM; procedure, shortened: as §1
P2X purinoceptor 7 [26] = target: T1, P2X purinoceptor 7; experiment: Antagonist activity at P2X7R in human whole blood assessed as inhibition of LPS-induced IL-1beta production incubated for 30 mins followed by ATP addition for 30 mins by ELISA assay; assay type: tissue-based
[27] = target: Nociceptin receptor (Homo sapiens) (UniProt P41146); experiment: Inhibition of human ORL1 receptor at 10 uM by radioligand binding assay; procedure, shortened: as §2
Sequence of Nociceptin receptor (Homo sapiens) (P41146 whole entry): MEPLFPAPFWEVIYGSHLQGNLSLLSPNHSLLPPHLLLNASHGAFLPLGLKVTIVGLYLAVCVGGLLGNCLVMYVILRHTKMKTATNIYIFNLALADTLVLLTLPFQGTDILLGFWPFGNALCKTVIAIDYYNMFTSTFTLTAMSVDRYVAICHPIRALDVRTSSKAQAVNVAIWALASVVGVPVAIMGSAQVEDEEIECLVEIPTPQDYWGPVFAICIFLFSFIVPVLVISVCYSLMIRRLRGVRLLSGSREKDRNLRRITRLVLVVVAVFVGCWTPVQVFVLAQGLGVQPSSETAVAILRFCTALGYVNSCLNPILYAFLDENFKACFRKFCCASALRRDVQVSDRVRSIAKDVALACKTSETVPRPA

Sequence of 5-hydroxytryptamine receptor 5A (Homo sapiens) (P47898 whole entry): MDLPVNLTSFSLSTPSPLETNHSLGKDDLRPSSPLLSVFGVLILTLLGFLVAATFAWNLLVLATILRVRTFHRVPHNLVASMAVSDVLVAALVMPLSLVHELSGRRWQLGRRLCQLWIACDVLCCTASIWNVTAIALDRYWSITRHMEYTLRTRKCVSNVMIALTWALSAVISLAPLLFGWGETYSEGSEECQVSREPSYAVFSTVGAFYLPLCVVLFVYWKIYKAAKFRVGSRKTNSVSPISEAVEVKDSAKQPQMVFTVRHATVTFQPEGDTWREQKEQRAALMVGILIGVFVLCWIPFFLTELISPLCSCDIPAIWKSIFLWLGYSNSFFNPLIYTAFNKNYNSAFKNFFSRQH
Sequence of C-C chemokine receptor type 1 (Homo sapiens) (P32246 whole entry): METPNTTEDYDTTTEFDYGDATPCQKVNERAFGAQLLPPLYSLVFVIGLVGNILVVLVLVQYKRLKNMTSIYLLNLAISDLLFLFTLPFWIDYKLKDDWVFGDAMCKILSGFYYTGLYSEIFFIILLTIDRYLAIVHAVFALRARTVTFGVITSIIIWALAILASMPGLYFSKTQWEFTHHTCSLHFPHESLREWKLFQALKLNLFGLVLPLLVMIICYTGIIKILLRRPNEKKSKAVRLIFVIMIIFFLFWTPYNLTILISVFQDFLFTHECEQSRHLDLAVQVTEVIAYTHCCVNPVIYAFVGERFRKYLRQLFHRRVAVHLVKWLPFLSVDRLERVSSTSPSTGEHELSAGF
Sequence of B2 bradykinin receptor (Homo sapiens) (P30411 whole entry): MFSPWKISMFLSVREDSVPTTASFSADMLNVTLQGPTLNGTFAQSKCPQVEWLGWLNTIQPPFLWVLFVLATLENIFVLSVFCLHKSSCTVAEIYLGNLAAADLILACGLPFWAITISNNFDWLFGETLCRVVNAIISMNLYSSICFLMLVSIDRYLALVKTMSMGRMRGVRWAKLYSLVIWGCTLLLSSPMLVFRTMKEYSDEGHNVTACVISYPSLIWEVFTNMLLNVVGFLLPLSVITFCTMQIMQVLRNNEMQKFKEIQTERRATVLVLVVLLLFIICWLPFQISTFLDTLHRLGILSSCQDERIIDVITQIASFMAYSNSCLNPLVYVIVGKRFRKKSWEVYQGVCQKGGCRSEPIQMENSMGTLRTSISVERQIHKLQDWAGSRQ
Sequence of D(1B) dopamine receptor (Homo sapiens) (P21918 whole entry): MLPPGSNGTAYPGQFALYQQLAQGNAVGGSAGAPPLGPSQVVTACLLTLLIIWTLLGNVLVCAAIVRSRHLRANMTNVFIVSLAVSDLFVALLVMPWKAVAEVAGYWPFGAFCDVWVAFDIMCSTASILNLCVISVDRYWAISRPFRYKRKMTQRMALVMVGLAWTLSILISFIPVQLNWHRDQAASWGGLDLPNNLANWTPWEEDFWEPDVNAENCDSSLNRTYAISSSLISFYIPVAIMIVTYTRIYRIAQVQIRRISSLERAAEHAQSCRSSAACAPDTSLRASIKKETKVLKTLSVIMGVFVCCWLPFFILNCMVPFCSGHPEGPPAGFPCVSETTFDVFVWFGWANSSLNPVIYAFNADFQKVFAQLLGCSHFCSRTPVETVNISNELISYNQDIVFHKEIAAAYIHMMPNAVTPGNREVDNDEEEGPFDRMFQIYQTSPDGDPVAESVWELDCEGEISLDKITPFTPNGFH
Sequence of Muscarinic acetylcholine receptor M2 (Homo sapiens) (P08172 whole entry): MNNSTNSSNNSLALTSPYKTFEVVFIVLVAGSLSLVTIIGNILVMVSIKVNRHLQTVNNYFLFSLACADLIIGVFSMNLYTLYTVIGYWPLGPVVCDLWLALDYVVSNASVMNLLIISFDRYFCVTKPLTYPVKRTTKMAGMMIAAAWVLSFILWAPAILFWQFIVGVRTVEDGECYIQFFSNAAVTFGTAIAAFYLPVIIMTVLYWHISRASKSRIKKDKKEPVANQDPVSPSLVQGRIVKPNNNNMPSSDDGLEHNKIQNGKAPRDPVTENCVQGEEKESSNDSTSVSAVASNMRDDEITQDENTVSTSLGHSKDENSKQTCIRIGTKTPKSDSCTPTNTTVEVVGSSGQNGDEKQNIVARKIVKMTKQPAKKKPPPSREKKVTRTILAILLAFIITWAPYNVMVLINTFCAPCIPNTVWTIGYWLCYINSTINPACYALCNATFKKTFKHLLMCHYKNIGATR
Sequence of 5-hydroxytryptamine receptor 3A (Homo sapiens) (P46098 whole entry): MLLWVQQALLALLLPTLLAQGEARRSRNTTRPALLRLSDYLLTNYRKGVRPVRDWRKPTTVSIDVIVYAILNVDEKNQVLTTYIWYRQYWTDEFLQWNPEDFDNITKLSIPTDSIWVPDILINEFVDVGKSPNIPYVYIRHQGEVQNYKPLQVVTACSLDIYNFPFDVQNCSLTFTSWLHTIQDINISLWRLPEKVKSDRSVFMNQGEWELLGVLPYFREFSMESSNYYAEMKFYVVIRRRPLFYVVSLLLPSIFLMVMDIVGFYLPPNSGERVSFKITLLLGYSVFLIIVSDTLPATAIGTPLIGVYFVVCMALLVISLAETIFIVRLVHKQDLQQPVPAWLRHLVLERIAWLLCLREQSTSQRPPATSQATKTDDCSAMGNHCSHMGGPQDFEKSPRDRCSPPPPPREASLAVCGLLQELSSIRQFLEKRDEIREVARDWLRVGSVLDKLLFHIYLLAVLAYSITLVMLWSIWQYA
Sequence of P2X purinoceptor 4 (Q99571 whole entry): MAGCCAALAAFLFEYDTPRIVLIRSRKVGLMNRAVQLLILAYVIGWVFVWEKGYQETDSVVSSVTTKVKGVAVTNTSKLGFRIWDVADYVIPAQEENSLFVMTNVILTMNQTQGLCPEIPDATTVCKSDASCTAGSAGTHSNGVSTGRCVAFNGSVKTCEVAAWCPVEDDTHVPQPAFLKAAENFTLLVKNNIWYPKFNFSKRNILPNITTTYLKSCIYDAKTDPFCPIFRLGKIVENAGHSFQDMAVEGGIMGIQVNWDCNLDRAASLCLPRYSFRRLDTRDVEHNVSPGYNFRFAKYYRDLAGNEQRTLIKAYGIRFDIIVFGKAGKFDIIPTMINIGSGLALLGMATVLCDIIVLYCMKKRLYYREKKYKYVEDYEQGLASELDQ
Sequence of adenosine A3 receptor (Homo sapiens) (P0DMS8 whole entry, looked up): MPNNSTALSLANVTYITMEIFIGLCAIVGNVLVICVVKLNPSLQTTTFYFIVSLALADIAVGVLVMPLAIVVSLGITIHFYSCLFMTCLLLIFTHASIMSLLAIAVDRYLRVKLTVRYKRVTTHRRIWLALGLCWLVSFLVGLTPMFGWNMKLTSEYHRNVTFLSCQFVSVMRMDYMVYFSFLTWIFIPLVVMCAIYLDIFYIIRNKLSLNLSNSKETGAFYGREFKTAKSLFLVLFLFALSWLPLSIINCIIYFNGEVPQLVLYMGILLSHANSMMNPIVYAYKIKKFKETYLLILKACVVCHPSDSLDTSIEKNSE
Sequence of Type-1 angiotensin II receptor (Homo sapiens) (P30556 whole entry): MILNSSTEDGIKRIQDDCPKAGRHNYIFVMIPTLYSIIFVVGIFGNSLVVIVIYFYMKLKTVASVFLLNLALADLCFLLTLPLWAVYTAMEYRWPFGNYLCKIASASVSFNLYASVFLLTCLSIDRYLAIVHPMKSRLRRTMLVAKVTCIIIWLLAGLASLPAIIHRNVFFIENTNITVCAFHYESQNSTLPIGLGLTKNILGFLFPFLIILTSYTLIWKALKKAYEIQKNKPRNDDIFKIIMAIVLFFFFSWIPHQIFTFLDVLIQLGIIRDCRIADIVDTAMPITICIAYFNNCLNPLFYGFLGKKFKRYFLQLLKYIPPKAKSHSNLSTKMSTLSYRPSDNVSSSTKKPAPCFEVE
Sequence of P2X purinoceptor 2 (Q9UBL9 whole entry): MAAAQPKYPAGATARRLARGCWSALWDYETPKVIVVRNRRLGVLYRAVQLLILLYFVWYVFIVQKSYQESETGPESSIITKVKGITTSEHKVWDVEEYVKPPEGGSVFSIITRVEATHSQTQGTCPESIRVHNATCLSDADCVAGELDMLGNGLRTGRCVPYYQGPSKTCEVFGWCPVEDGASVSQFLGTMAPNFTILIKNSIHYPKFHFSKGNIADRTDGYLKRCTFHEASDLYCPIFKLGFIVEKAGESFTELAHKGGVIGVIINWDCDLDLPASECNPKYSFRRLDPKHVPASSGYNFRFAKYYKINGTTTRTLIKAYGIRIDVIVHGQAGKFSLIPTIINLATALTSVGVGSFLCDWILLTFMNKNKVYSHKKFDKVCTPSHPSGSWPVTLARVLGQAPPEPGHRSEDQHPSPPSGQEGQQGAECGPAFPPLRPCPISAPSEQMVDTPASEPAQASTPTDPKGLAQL
Sequence of Histamine H1 receptor (Homo sapiens) (P35367 whole entry): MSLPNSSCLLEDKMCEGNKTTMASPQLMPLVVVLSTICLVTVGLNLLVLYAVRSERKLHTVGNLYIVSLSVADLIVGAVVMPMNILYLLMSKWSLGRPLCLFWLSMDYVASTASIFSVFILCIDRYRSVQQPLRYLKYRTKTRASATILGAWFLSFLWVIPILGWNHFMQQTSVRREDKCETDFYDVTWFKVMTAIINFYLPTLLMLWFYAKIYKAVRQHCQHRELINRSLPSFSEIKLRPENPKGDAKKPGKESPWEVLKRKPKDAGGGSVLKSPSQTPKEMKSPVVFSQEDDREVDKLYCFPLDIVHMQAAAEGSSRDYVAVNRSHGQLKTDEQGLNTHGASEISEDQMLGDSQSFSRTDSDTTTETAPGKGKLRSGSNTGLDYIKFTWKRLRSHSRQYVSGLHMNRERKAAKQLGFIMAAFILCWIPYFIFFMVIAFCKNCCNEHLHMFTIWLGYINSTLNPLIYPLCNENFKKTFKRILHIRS

Cc1cc(Cl)c(OCCO)cc1NC(=O)C1=CNC(=O)C[C@H]1c1ccc(F)cc1
inhibition [1]: < 30%
inhibition [2]: < 30%
AUC/dose (Rattus norvegicus [3]): 1550 ng·h/mL/mg/kg
inhibition [4]: < 30%
inhibition [5]: < 30%
inhibition (Rattus norvegicus [6]): < 30%
pIC50 (P2X purinoceptor 2): < 5.00
Stability (Hepatocyte): Stable
pIC50 (P2X purinoceptor 4): < 5.00
inhibition [7]: < 30%
inhibition (Rattus norvegicus [8]): < 30%
inhibition [9]: < 30%
inhibition [10]: < 30%
Stability (Liver microsome): Stable
inhibition [11]: < 30%
Vd [12]: 2.2 L/kg
half-life [13]: 3 h
inhibition [14]: < 30%
inhibition [15]: < 30%
PB [16]: Not Active
inhibition [17]: < 30%
pIC50 (P2X purinoceptor 7 [18]): 7.64
bioavailability [19]: 74%
inhibition [20]: < 30%
inhibition [21]: < 30%
inhibition (Rattus norvegicus [22]): < 30%
inhibition [23]: < 30%
inhibition [24]: < 30%
Stability (Plasma): Stable
inhibition [25]: < 30%
pIC50 (P2X purinoceptor 7 [26]): 7.22
inhibition [27]: < 30%
